Data taken from ChEMBL document CHEMBL4680066, “Deacylcortivazol-like pyrazole regioisomers reveal a more accommodating expanded binding pocket for the glucocorticoid receptor” (RSC Med Chem, 2021).

How the values were obtained:
[1] = test system: REH; assay: Cytotoxicity against human REH cells overexpressing GR assessed as reduction in cell viability measured after 3 days by resazurin based assay; assay type: functional
Outline: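 REH B-ALL cells (naturally GR-null) were lentivirally infected with GFP-T2A-GR, and the top 10% GFP sorted population was used. Cells grown in RPMI + 10% FBS, seeded at 9,000 cells/well in 384-well format. DMSO serial dilutions (2500 µM to 0.01 µM stocks) were diluted 1:500 and then added 1:1, giving 0.1% final DMSO. Exposure 72 h. Read-out: PrestoBlue fluorescence (Ex 560/Em 590), normalized to DMSO-only wells. EC50 by 4-parameter fit per replicate, at least 6 replicates.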

[2] = molecular target: T1, Glucocorticoid receptor (Homo sapiens) (UniProt P04150); settings: HEK293T, filed as modulator, time 22.0 min
T1 sequence (whole entry): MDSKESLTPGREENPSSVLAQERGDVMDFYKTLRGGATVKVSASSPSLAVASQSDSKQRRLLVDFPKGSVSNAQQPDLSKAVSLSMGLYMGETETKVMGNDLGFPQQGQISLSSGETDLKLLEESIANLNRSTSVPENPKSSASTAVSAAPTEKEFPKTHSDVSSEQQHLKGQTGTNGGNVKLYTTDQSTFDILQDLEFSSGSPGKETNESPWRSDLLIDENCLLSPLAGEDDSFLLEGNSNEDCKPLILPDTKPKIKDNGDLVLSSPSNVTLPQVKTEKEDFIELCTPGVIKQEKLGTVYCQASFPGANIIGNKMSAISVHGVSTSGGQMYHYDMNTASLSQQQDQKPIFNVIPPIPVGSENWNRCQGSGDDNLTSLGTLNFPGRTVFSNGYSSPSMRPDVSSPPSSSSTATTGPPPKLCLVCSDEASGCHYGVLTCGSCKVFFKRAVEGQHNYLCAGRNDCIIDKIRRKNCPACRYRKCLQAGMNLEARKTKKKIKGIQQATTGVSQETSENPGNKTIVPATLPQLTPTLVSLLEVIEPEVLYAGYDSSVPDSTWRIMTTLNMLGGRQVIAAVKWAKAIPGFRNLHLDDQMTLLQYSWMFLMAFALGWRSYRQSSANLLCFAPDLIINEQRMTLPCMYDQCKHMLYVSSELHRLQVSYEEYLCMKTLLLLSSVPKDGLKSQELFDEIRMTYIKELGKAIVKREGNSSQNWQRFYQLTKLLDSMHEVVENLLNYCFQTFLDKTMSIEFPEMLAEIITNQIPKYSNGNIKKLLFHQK

[3] = molecular target: T2, Glucocorticoid receptor (Homo sapiens, UniProt P04150); assay: Induction of translocation of human glucocorticoid receptor expressed in HEK293T cells transduced with lentiviral vector expressing H2B-mCherry and GFP-GR assessed as effective dissociation constant measured every 130 sec for 22 mins by fluorescence imaging analysis; assay type: cell-based
T2 sequence (P04150 whole entry): T1 sequence (whole entry)

[4] = Homo sapiens, REH, 72 h, read-out: EC50

Row | Structure (SMILES) | EC50 [1, 4] [nM] | T1/2 [2] [min] | Kd ([3]; read-out: Kd) [nM] | Kd ([3]; hek293t) | EC50 ([1]; reh)
1 | CCCCCCn1ncc2c1C=C1CC[C@@H]3[C@H]([C@@H](O)C[C@@]4(C)[C@H]3CC[C@]4(O)C(=O)CO)[C@@]1(C)C2 | 27 | 2.1 | 9 | – | –
2 | C[C@]12Cc3cnn(-c4ccccc4)c3C=C1CC[C@@H]1[C@@H]2[C@@H](O)C[C@@]2(C)[C@H]1CC[C@]2(O)C(=O)CO | 2.3 | 2.67 | 2.2 | – | –
3 | C[C@]12Cc3cn(-c4ccccc4)nc3C=C1CC[C@@H]1[C@@H]2[C@@H](O)C[C@@]2(C)[C@H]1CC[C@]2(O)C(=O)CO | 1.3 | 2.63 | 2.2 | – | –
4 | C[C@]12Cc3cnn(-c4ccc(F)cc4)c3C=C1CC[C@@H]1[C@@H]2[C@@H](O)C[C@@]2(C)[C@H]1CC[C@]2(O)C(=O)CO | 1.4 | 2.2 | 2.6 | – | –
5 | C[C@]12Cc3cn(-c4ccc(F)cc4)nc3C=C1CC[C@@H]1[C@@H]2[C@@H](O)C[C@@]2(C)[C@H]1CC[C@]2(O)C(=O)CO | 225 | 4.33 | 138 | – | –
6 | Cc1ccc(-n2cc3c(n2)C=C2CC[C@@H]4[C@H]([C@@H](O)C[C@@]5(C)[C@H]4CC[C@]5(O)C(=O)CO)[C@@]2(C)C3)cc1 | 7270 | – | 883 | – | –
7 | COc1cccc(-n2ncc3c2C=C2CC[C@@H]4[C@H]([C@@H](O)C[C@@]5(C)[C@H]4CC[C@]5(O)C(=O)CO)[C@@]2(C)C3)c1 | 346 | 4.17 | – | – | –
8 | COc1cccc(-n2cc3c(n2)C=C2CC[C@@H]4[C@H]([C@@H](O)C[C@@]5(C)[C@H]4CC[C@]5(O)C(=O)CO)[C@@]2(C)C3)c1 | – | – | – | Not Active | –
9 | CCCCCCn1cc2c(n1)C=C1CC[C@@H]3[C@H]([C@@H](O)C[C@@]4(C)[C@H]3CC[C@]4(O)C(=O)CO)[C@@]1(C)C2 | – | – | – | – | Not Active
10 | C[C@@H]1C[C@H]2[C@@H]3CCC4=CC(=O)C=C[C@]4(C)[C@@]3(F)[C@@H](O)C[C@]2(C)[C@@]1(O)C(=O)CO [DEXAMETHASONE] | 6.7 | – | – | – | –
